Wnt act = activators of Wnt/beta-catenin signaling. Wnt/beta-catenin reporter cell assay, activator, plate reader. activation, % at 9.35 µM. actives 1.2% (n = 300,000); in the data active = activation above about 30%, passing the limit was not always enough; inconclusive = no clear call, values can overlap the other calls;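 note: 0% = neutral control wells and 100% = positive control wells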
PGC1a acetyl inh = modulators of PGC1a acetylation; U2OS PGC1a acetylation, AlphaScreen anti-acetyl-lysine; with virally co-expressed GCN5 acetyltransferase; inhibition, % at 15.6 µM; actives 0.17% (n = 350,000); AID 651687;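 active = every replicate shows inhibition of at least 40%; inconclusive = mean inhibition at least 40% but some replicate below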;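 note: 0% = neutral control wells and 100% = positive control wells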
Cneo AK release = Cryptococcus neoformans lysis via adenylate kinase release | lysis activity, % at 15 µM | C. neoformans lysis, adenylate kinase release luminescence, 4 h; normalised: neutral wells 0, clomiphene wells 100 | AID 651654 | actives 0.2% (n = 360,000);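 active = mean lysis activity across replicates of at least 80%, whatever share of replicates individually reach that level; inactive = mean lysis activity below 80%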
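read-out = cell lysis signal | test system = log-phase Cryptococcus neoformans yeast cells | input = cells at 5 × 10^6 per mL | medium = fresh YPD growth medium | signal = luminescent adenylate kinase detection reagent | timing = 4 h at 37 °C static, read 1 h later | dosing = single dose | controls = Clomiphene as positive lysis control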
MITF act = activators of MITF-driven TRPM1 promoter activity in SK-MEL-5 cells. SK-MEL-5 TRPM1-promoter luciferase, 24 h; % of positive control, neutral wells = 0. activation, % at 12.5 µM. actives 0.75% (n = 300,000);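 active = mean activation of at least 80% with every replicate also reaching 80%; inconclusive = mean reaches 80% but some replicate falls short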;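 note: 0% = neutral control wells and 100% = parthenolide positive control wells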
Active calls of the source: *; u = inconclusive; x = not tested or not shown. Sampled rows, rich in hits. Any-hit rate of the full collection: about 1.5%.

SMILES	Wnt act	PGC1a acetyl inh	Cneo AK release	MITF act
Cc1cccc(-c2ccc([C@H]3[C@H](CO)N4CCCCN(Cc5ccncc5)C[C@@H]34)cc2)c1	x	-9	1	x
CCC(C)(C)NC(=S)Nc1ccc(-c2nc3ccc(C)cc3s2)cc1	6	3	-9	31
Fc1ccccc1CSc1nnc(-c2ccccc2)o1	68*	2	-6	103*
C[C@H](CO)N1C[C@H](C)[C@H](CN(C)Cc2ccc(C(=O)Nc3ccccc3N)cc2)Oc2ccc(NS(C)(=O)=O)cc2CC1=O	x	-8	-3	x
C[C@H](CO)N1C[C@H](C)[C@H](CN(C)S(=O)(=O)c2ccc(F)cc2)Oc2ccc(NC(=O)c3ccncc3)cc2CC1=O	x	-3	-2	x
C[C@@H]1CCCCO[C@H](CN(C)C(=O)Cc2ccccc2)[C@H](C)CN([C@@H](C)CO)C(=O)c2cc(NC(=O)c3ccccc3)ccc2O1	x	4	1	x
CCCNC(=O)N1[C@H](CO)[C@@H]2c3ccccc3N(C(=O)NC(C)C)C[C@@H]21	x	0	-2	x
CNC[C@H]1Oc2cc(C#CCN(C)C)ccc2S(=O)(=O)N([C@H](C)CO)C[C@@H]1C	x	-7	1	x
CN1C(=O)c2cc(NC(=O)C3CC3)ccc2OC[C@@H]2O[C@H](CC(=O)NCCN3CCCC3)CC[C@@H]21	x	5	-1	x
COc1ccc(NC(=O)N[C@H]2CC[C@@H](CCn3cc(-c4ccccn4)nn3)O[C@H]2CO)cc1	x	-2	7	x
CCOc1cccc(C2C(C(=O)c3ccco3)=C(O)C(=O)N2c2nnc(C)s2)c1 (configuration not stated)	90*	4	1	8
C[C@H](CO)N1C[C@H](C)[C@@H](CN(C)C(=O)Nc2cccc3ccccc23)OCCCC[C@H](C)Oc2ccc(NC(=O)Nc3ccc(F)cc3)cc2C1=O	x	-7	3	x
CN(C)CCNc1oc(COc2ccc(-c3ccccc3)cc2)nc1C#N	-1	58*	-1	-6
COCC(=O)Nc1ccc2c(c1)[C@H]1C[C@@H](CC(=O)NCc3ccccn3)O[C@H](CO)[C@H]1O2	x	3	3	x
CC(=O)Nc1ccc2nc(-c3ccccn3)[nH]c2c1	36*	-8	-1	44
CO[C@H]1CN(C)C(=O)c2ccc(NC(=O)Cc3ccccc3)cc2OC[C@@H](C)N(CC2CC2)C[C@@H]1C	x	2	2	x
COc1ccc(NC(=O)N(C)C[C@@H]2Oc3c(NC(=O)c4ccc(-c5nccs5)cc4)cccc3C(=O)N([C@@H](C)CO)C[C@@H]2C)cc1	x	5	-3	x
CCOC(=O)c1cnc(SCC(C)C)nc1N	70*	-27	-1	109*
O=C(N/N=C/c1ccc([N+](=O)[O-])o1)c1sc2ccccc2c1Cl	32*	x	x	-77
C[C@@H]1CN([C@H](C)CO)C(=O)c2cc(NC(=O)C3CCCCC3)ccc2O[C@@H](C)CCCCO[C@@H]1CN(C)S(=O)(=O)c1ccc(F)cc1	x	2	0	x
CCCC#Cc1ccc2c(c1)O[C@@H](CN(C)CCC)[C@H](C)CN([C@@H](C)CO)S2(=O)=O	x	-11	7	x
COc1cc(OC)cc(C(=O)NCC(=O)Nc2ccc(-c3ccccc3)cc2)c1	14	x	1	41
Cc1ccc2oc(=O)n(CCCOc3ccccc3)c2c1	42*	-17	-1	x
CCC(=O)Nc1ccc2c(c1)C(=O)N(C)[C@@H]1CC[C@H](CC(=O)Nc3cccc(OC)c3)O[C@@H]1CO2	x	4	7	x
COc1cc(NC(=O)c2ccc3nsnc3c2)cc(OC)c1OC	4	-5	2	5
SMILES	Wnt act	PGC1a acetyl inh	Cneo AK release	MITF act
N#Cc1ccccc1N/C=C/C(=O)c1ccc(Cl)cc1	48*	0	3	x
O=c1oc2ccccc2cc1-c1nc2ccccc2o1	35*	-5	-1	46
COC(=O)C1C(=O)c2c([nH]c(C(=O)OC3CCCCC3)c2C)CC1C (configuration not stated)	u	-20	2	94*
O=C(NCc1nc2ccccc2[nH]1)C1=C[C@@H](C2CC2)C[C@@H](OCc2ccc(CO)cc2)O1	-7	-28	-17	0
CN(C)S(=O)(=O)c1cc(NC(=O)CN2CCCc3ccccc32)ccc1Cl	4	8	0	-10
O=C1OC(c2ccc(Br)cc2)=N/C1=C\N1CCCCC1	9	13	-2	124*
O=C(/C=C/c1ccccc1)Nc1cccnc1	39*	x	-7	x
O=C(CN1CCOCC1)NCC[C@H]1CC[C@@H](NS(=O)(=O)c2ccc(F)cc2)[C@@H](CO)O1	x	7	60	x
O=C(/C=C/Nc1cccc(O)c1)c1ccccc1	48*	-7	-3	4
COc1ccc(NC(=O)N(C)C[C@@H]2Oc3ccc(NC(=O)Nc4c(C)noc4C)cc3C(=O)N([C@H](C)CO)C[C@@H]2C)cc1	x	-4	0	x
CC1=CCC(C(=O)O)C(C(=O)Nc2ccc(-c3nc4ccc(C)cc4s3)cc2)C1 (configuration not stated)	58*	-4	x	14
O=C(/C=C/c1ccccc1)c1c[nH]c2ccccc12	46*	-6	-8	77
C[C@H]1CN([C@@H](C)CO)C(=O)c2cccc(NS(=O)(=O)c3ccc(Cl)cc3)c2O[C@@H]1CN(C)C(=O)Nc1ccccc1	x	-3	-2	x
CCCC(=O)Nc1ccc2c(c1)C(=O)N(C)C[C@@H](OC)[C@@H](C)CN(S(=O)(=O)c1cn(C)cn1)[C@H](C)CO2	x	-2	11	x
O=C(CSCc1ccccc1Cl)Nc1ccc2c(c1)OCCO2	-5	-8	4	135*
O=C1C2=C(CCCC2)C(=O)N1c1cccc(OCCBr)c1	-7	x	x	3
COc1cc(O)c2c(=O)c3c(O[C@H]4O[C@@H](CO)[C@H](O)[C@@H](O)[C@@H]4O)ccc(O)c3oc2c1	4	3	-1	-4
O=C(NCC[C@H]1CC[C@H](NS(=O)(=O)c2ccccc2)[C@H](CO)O1)c1ccccc1F	x	0	-1	x
CN(C(=O)COc1ncnc2ccccc12)C1CCCCC1	-1	7	1	-2
CCOC(=O)c1cnc(SCC(=O)c2ccc(C)cc2)nc1N	1	11	x	1
O=C1C(=Cc2cccs2)CCc2ccccc21	48*	x	x	x
COc1cc(OC)c(C2=Nc3ccc(Br)cc3C(c3ccccc3)N2CC(=O)NN)cc1OC (configuration not stated)	37*	x	x	3
CC(C#Cc1ccc2c(c1)COc1c3ccccc3nn1-2)OC(C)(C)C (configuration not stated)	15	x	-2	95*
CC(c1ccco1)N(C(=O)COc1ccc(Cl)cc1)c1ccccn1 (configuration not stated)	x	-11	-2	34
C#CCN1C(=O)S/C(=C\c2ccc(-c3ccc(Cl)c(C(=O)O)c3)o2)C1=O	31*	0	-4	27
C[C@@H]1CN([C@@H](C)CO)C(=O)Cc2cc(NC(=O)Cc3cn(C)c4ccccc34)ccc2O[C@@H]1CN(C)S(C)(=O)=O	x	7	1	x
O=C(Nc1ccc2c(c1)OCO2)c1c(Cl)nc2sccn12	x	-8	-1	94*
C/C=C/c1ccc2c(c1)O[C@H](CN(C)C(=O)NCCC)[C@@H](C)CN([C@H](C)CO)S2(=O)=O	x	-6	-3	x
C[C@@H]1CCCCO[C@H](CN(C)Cc2ccc3c(c2)OCO3)[C@H](C)CN([C@@H](C)CO)C(=O)c2cc(NS(C)(=O)=O)ccc2O1	x	0	x	x
Nc1nc(CSC(=S)N2CCOCC2)nc(Nc2ccccc2)n1	45*	x	-2	118*

Source: PubChem (Broad Institute)
